Published values of several laboratories.
Compare with care: the assays were run in different laboratories.
Target: Mitogen-activated protein kinase kinase kinase kinase 4 (MAP4K4, Homo sapiens, UniProt O95819)

For `CCCCC(=O)Nc1ccc(-c2ccc3ncn(CCC)c(=O)c3c2)cn1`, the remaining binding was 100% (binding, competition with immobilised ligand; 0.5 µM).
`C=CC(=O)N1CCC([C@@H]2CCNc3c(C(N)=O)c(-c4ccc(Oc5ccccc5)cc4)nn32)CC1` gave an inhibition of 23% (enzyme activity, inhibitor; 1 µM).
For `COc1ccc2oc(-c3ccc4nc(N)oc4c3)c/c(=N\c3ccccc3NC(=O)CCN)c2c1`, the remaining binding was 96% (binding; 1 µM).
With `Cc1cc(O)c(-c2ccc([C@@H](C)CN(C)C)cc2)c2c1[nH]c(=O)c1sccc12` the inhibition was -4% (enzyme activity, inhibitor; 0.1 µM).
The inhibition of `C#Cc1cc(-c2cc(Nc3nc(N[C@@H](C)c4ccc(F)cn4)ncc3Cl)n[nH]2)ccc1C=O` is reported as 11.9% (enzyme activity, inhibitor; 0.2 µM).
The inhibition of `C=CC(=O)N1CCC[C@@H](n2nc(-c3ccc(Oc4ccccc4)cc3)c3c(N)ncnc32)C1` is reported as 4% (enzyme activity, inhibitor; 1 µM).
The remaining binding of `C[C@H]1CC[C@H](n2c3cnccc3c3cnc(Nc4ccc5c(n4)CCN(C(=O)CO)C5)nc32)CC1` is reported as 100% (binding, competition with immobilised ligand; 1 µM).
`C1=C/COCc2cc(ccc2OCCN2CCCC2)Nc2nccc(n2)-c2cccc(c2)COC/1` gave a remaining binding of 55% (binding; 0.1 µM).
`CC(C)S(=O)(=O)c1ccc2nccc(Nc3ccc4sc(C5CCCC5)nc4c3)c2c1` gave an activity vs control of 110% (enzyme activity, inhibitor; 1 µM).
`COc1ccc2[nH]c3c4[nH]c5ccc(OC)cc5c4c4c(c3c2c1)C(=O)NC4=O` has a remaining binding of 2.7% (binding, competition with immobilised ligand; 1 µM).
